According to ChEMBL document CHEMBL4689842, “EUbOPEN Chemogenomics Library wave 1” (2021):

Tested on: Fibroblast
Experiment: Multiplex assay against human fibroblast
Type: toxicity, cell-based
In short: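 At seeding, live cells were stained with Hoechst33342, BioTracker Green Microtubule Cytoskeleton Dye, MitoTracker Red and Annexin V Alexa Fluor 680. After compound addition they were imaged on a CQ1 microscope at 37°C and 5% CO2, and CellPathfinder machine-learning gating sorted them into Hoechst high-intensity objects or normal cells, with normal cells further split into healthy, pyknosed or fragmented nuclei and pyknosed cells into mitotic or apoptotic. Tubulin, mitochondrial-mass and membrane-permeability phenotypes are given as per cents of cells with healthy nuclei.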

[1] = 12 h, 1 µM, compound concentration 1 uM, replicate 1
[2] = 12 h, 1 µM, compound concentration 1 uM, replicate 2
[3] = 12 h, 10 µM, compound concentration 10 uM, replicate 1
[4] = 12 h, 10 µM, compound concentration 10 uM, replicate 2
[5] = 24 h, 1 µM, compound concentration 1 uM, replicate 1
[6] = 24 h, 1 µM, compound concentration 1 uM, replicate 2
[7] = 24 h, 10 µM, compound concentration 10 uM, replicate 1
[8] = 24 h, 10 µM, compound concentration 10 uM, replicate 2
[9] = 48 h, 1 µM, compound concentration 1 uM, replicate 1
[10] = 48 h, 1 µM, compound concentration 1 uM, replicate 2
[11] = 48 h, 10 µM, compound concentration 10 uM, replicate 1
[12] = 48 h, 10 µM, compound concentration 10 uM, replicate 2

## O=C(Cc1ccc(-c2ccc(OCCN3CCOCC3)cc2)cn1)NCc1ccccc1 [TIRBANIBULIN]
[1]
  Population Apoptotic (%): 71%
  Population Fragmented Nuclei (%): 20%
  Population Healthy Nuclei (%): 47%
  Population Hoechst High Intensity Objects (%): 16%
  Population Membrane Permeable-Phenotype (%): 18%
  Population Mitochondria Different-Phenotype (%): 9%
  Population Mitotic Cells (%): 28%
  Population Normal (%): 83%
  Population Pyknosed Nuclei (%): 31%
  Population Tubulin-Different-Phenotype (%): 12%
  Total Cell Count: 80
[2]
  Population Apoptotic (%): 0%
  Population Fragmented Nuclei (%): 5%
  Population Healthy Nuclei (%): 90%
  Population Hoechst High Intensity Objects (%): 12%
  Population Membrane Permeable-Phenotype (%): 9%
  Population Mitochondria Different-Phenotype (%): 21%
  Population Mitotic Cells (%): 100%
  Population Normal (%): 87%
  Population Pyknosed Nuclei (%): 4%
  Total Cell Count: 108
[3]
  Population Apoptotic (%): 66%
  Population Fragmented Nuclei (%): 30%
  Population Healthy Nuclei (%): 39%
  Population Hoechst High Intensity Objects (%): 15%
  Population Membrane Permeable-Phenotype (%): 17%
  Population Mitochondria Different-Phenotype (%): 13%
  Population Mitotic Cells (%): 33%
  Population Normal (%): 84%
  Population Pyknosed Nuclei (%): 29%
  Population Tubulin-Different-Phenotype (%): 28%
  Total Cell Count: 134
[4]
  Population Apoptotic (%): 50%
  Population Fragmented Nuclei (%): 13%
  Population Healthy Nuclei (%): 78%
  Population Hoechst High Intensity Objects (%): 10%
  Population Membrane Permeable-Phenotype (%): 4%
  Population Mitochondria Different-Phenotype (%): 19%
  Population Mitotic Cells (%): 50%
  Population Normal (%): 89%
  Population Pyknosed Nuclei (%): 7%
  Population Tubulin-Different-Phenotype (%): 12%
  Total Cell Count: 81
[5]
  Population Apoptotic (%): 57%
  Population Fragmented Nuclei (%): 29%
  Population Healthy Nuclei (%): 44%
  Population Hoechst High Intensity Objects (%): 14%
  Population Membrane Permeable-Phenotype (%): 37%
  Population Mitochondria Different-Phenotype (%): 9%
  Population Mitotic Cells (%): 42%
  Population Normal (%): 85%
  Population Pyknosed Nuclei (%): 26%
  Population Tubulin-Different-Phenotype (%): 18%
  Total Cell Count: 84
[6]
  Population Apoptotic (%): 61%
  Population Fragmented Nuclei (%): 16%
  Population Healthy Nuclei (%): 66%
  Population Hoechst High Intensity Objects (%): 9%
  Population Membrane Permeable-Phenotype (%): 6%
  Population Mitochondria Different-Phenotype (%): 44%
  Population Mitotic Cells (%): 38%
  Population Normal (%): 90%
  Population Pyknosed Nuclei (%): 17%
  Population Tubulin-Different-Phenotype (%): 10%
  Total Cell Count: 155
[7]
  Population Apoptotic (%): 54%
  Population Fragmented Nuclei (%): 42%
  Population Healthy Nuclei (%): 37%
  Population Hoechst High Intensity Objects (%): 13%
  Population Membrane Permeable-Phenotype (%): 17%
  Population Mitochondria Different-Phenotype (%): 8%
  Population Mitotic Cells (%): 45%
  Population Normal (%): 86%
  Population Pyknosed Nuclei (%): 20%
  Population Tubulin-Different-Phenotype (%): 35%
  Total Cell Count: 138
[8]
  Population Apoptotic (%): 66%
  Population Fragmented Nuclei (%): 19%
  Population Healthy Nuclei (%): 57%
  Population Hoechst High Intensity Objects (%): 10%
  Population Membrane Permeable-Phenotype (%): 10%
  Population Mitochondria Different-Phenotype (%): 40%
  Population Mitotic Cells (%): 33%
  Population Normal (%): 89%
  Population Pyknosed Nuclei (%): 23%
  Population Tubulin-Different-Phenotype (%): 13%
  Total Cell Count: 82
[9]
  Population Apoptotic (%): 50%
  Population Fragmented Nuclei (%): 40%
  Population Healthy Nuclei (%): 47%
  Population Hoechst High Intensity Objects (%): 14%
  Population Membrane Permeable-Phenotype (%): 31%
  Population Mitochondria Different-Phenotype (%): 2%
  Population Mitotic Cells (%): 50%
  Population Normal (%): 85%
  Population Pyknosed Nuclei (%): 12%
  Population Tubulin-Different-Phenotype (%): 7%
  Total Cell Count: 94
[10]
  Population Apoptotic (%): 71%
  Population Fragmented Nuclei (%): 35%
  Population Healthy Nuclei (%): 59%
  Population Hoechst High Intensity Objects (%): 10%
  Population Membrane Permeable-Phenotype (%): 18%
  Population Mitochondria Different-Phenotype (%): 7%
  Population Mitotic Cells (%): 28%
  Population Normal (%): 89%
  Population Pyknosed Nuclei (%): 4%
  Population Tubulin-Different-Phenotype (%): 15%
  Total Cell Count: 170
[11]
  Population Apoptotic (%): 48%
  Population Fragmented Nuclei (%): 38%
  Population Healthy Nuclei (%): 34%
  Population Hoechst High Intensity Objects (%): 17%
  Population Membrane Permeable-Phenotype (%): 21%
  Population Mitochondria Different-Phenotype (%): 7%
  Population Mitotic Cells (%): 51%
  Population Normal (%): 82%
  Population Pyknosed Nuclei (%): 26%
  Population Tubulin-Different-Phenotype (%): 29%
  Total Cell Count: 143
[12]
  Population Apoptotic (%): 66%
  Population Fragmented Nuclei (%): 44%
  Population Healthy Nuclei (%): 53%
  Population Membrane Permeable-Phenotype (%): 15%
  Population Mitochondria Different-Phenotype (%): 5%
  Population Mitotic Cells (%): 33%
  Population Pyknosed Nuclei (%): 2%
  Population Tubulin-Different-Phenotype (%): 22%
  Total Cell Count: 164
